Laboratory results as given in ChEMBL document CHEMBL3352788, “Characterization of selective exosite-binding inhibitors of matrix metalloproteinase 13 that prevent articular cartilage degradation in vitro” (J Med Chem, 2014).

How the values were obtained:
[1] = tested on: Liver; assay: Half life in mouse liver microsomes by LC-MS/MS analysis; type: ADME
In short: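 Compound at 1 μM with 1 mg/mL liver microsomes in 100 mM potassium phosphate pH 7.4 at 37 °C with shaking. Reaction started with 1 mM NADPH (final). Aliquots were taken at 0, 5, 10, 20, 40 and 60 min and quenched in acetonitrile. Parallel incubations without NADPH were run.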

[2] = biological target: Cytochrome P450 3A4 (Homo sapiens, UniProt P08684); assay: Inhibition of CYP3A4 (unknown origin) using testosterone substrate; type: ADME
In short: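 Reactions stopped with acetonitrile/0.1% formic acid plus labelled internal standard. Metabolite measured by LC-MS area ratio. IC50 by linear interpolation.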

[3] = biological target: Collagenase 3 (Homo sapiens, UniProt P45452); assay: Non-competitive inhibition of full-length recombinant human MMP-13 assessed as fTHP-15 substrate hydrolysis
[4] = biological target: T1, Caspase-6 (Homo sapiens) (UniProt P55212); assay: Inhibition of recombinant human caspase 6 using VEHDGG substrate at up to 5 uM after 3 hrs
T1 sequence (whole entry): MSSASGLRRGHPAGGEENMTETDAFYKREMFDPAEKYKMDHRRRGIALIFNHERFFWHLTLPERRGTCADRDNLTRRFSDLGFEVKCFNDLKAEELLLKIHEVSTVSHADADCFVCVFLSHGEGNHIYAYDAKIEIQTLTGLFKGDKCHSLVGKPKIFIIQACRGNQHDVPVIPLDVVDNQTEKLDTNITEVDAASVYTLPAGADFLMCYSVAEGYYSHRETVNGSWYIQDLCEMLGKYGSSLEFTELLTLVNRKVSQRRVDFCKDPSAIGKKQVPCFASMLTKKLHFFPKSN
In short: (§1)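 Outsourced microfluidic protease panel. Compound was preincubated with each protease for 30 min at 25 °C, then peptide substrate was added for 3 h at 25 °C and quenched with SDS/EDTA/iodoacetate. Substrate-to-product conversion was measured on LabChip. Compounds were tested singly in a 12-point 3-fold dilution series, top 20 μM (5 μM for two reference compounds).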

[5] = biological target: Procathepsin L (Homo sapiens) (UniProt P07711); assay: Inhibition of recombinant human cathepsin L using GGALRAG substrate at up to 5 uM after 3 hrs
In short: (§2)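 In this microfluidic protease panel, enzyme and compound were preincubated 30 min at 25 °C. The peptide substrate was added and the reaction was incubated 3 h at 25 °C, then quenched (SDS, EDTA, iodoacetate). Activity was read as % substrate converted to product. Dose–response was singlicate, 12-point 3-fold dilutions spanning 5 μM to 0.028 nM. IC50 was the concentration leaving 50% activity relative to no-compound control.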

[6] = biological target: T2, Caspase-1 (Homo sapiens) (UniProt P29466); assay: Inhibition of recombinant human caspase 1 using WEHDGPKR substrate at up to 5 uM after 3 hrs; in short: as §1
T2 sequence (whole entry): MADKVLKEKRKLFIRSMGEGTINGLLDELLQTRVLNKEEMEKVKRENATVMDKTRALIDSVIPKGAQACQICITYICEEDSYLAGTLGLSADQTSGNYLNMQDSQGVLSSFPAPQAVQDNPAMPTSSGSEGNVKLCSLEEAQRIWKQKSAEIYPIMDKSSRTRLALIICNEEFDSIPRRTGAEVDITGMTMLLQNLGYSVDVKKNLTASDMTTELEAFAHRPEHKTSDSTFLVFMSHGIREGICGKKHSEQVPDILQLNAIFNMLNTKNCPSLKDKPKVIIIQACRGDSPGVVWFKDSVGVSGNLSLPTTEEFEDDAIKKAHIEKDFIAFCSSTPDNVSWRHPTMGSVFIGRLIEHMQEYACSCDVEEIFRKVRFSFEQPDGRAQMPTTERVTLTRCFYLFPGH

[7] = biological target: Coagulation factor X (Homo sapiens) (UniProt P00742); assay: Inhibition of recombinant human factor 10a using ALPRTMFIQ substrate at up to 5 uM after 3 hrs; in short: as §2
[8] = biological target: T3, Cathepsin K (Homo sapiens) (UniProt P43235); assay: Inhibition of recombinant human cathepsin K using HHQKLVFFAE substrate at up to 5 uM after 3 hrs; in short: as §1
T3 sequence (whole entry): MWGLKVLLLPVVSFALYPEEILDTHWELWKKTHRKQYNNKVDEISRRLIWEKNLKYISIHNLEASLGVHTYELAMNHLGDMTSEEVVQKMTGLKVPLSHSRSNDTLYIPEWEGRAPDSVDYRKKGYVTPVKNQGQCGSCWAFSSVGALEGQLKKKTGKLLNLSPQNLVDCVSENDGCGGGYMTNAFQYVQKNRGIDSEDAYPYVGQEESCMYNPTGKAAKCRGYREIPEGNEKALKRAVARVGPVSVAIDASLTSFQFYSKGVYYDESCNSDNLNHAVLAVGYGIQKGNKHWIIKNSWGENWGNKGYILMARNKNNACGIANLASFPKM

[9] = biological target: T4, Caspase-3 (Homo sapiens) (UniProt P42574); assay: Inhibition of recombinant human caspase 3 using DEVDAA substrate at up to 5 uM after 3 hrs; in short: as §1
T4 sequence (whole entry): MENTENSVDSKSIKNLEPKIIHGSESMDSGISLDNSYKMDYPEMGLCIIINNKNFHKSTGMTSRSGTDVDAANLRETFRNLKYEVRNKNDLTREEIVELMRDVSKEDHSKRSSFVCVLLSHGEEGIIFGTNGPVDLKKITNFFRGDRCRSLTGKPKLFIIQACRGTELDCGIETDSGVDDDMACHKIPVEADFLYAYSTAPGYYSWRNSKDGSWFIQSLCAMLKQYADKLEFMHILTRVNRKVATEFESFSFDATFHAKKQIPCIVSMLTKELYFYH

[10] = biological target: Cathepsin S (Homo sapiens) (UniProt P25774); assay: Inhibition of recombinant human cathepsin S using RTLTAK substrate at up to 5 uM after 3 hrs; in short: as §2
[11] = biological target: Urokinase-type plasminogen activator (Homo sapiens) (UniProt P00749); assay: Inhibition of recombinant human uPA using GRTSSVEP substrate at up to 5 uM after 3 hrs; in short: as §2
[12] = biological target: CYP3A4 (Homo sapiens, UniProt P08684); assay: Inhibition of CYP3A4 (unknown origin) using midazolam substrate at 20 uM; type: ADME; settings: probe midazolam
In short: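 Human liver microsomes with probe substrate and an NADPH-regenerating system in 0.1 M potassium phosphate pH 7.4 at 37 °C, run in duplicate. Inhibitor at 0–20 μM (0–2.5 μM for one compound), eight concentrations. Reactions were stopped with acetonitrile/formic acid containing isotope-labelled internal standard, and metabolite area ratios were compared with and without inhibitor. IC50 was taken by linear interpolation between bracketing concentrations.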

CYP3A4, sequence (P08684 whole entry): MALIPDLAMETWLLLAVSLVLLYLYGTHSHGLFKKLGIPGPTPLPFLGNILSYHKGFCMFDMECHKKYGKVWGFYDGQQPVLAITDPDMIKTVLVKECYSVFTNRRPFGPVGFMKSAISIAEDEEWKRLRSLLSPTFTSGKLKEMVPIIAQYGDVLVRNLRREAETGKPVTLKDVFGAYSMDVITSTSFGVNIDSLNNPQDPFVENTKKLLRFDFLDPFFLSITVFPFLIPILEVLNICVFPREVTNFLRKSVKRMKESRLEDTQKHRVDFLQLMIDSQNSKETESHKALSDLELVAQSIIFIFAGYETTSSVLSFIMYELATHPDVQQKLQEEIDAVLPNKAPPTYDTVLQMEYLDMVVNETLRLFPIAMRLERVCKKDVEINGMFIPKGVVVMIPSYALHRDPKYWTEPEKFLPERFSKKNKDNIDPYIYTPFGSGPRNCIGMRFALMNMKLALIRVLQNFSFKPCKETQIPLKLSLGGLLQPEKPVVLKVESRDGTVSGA
Cytochrome P450 3A4, sequence (P08684 whole entry): as above
Coagulation factor X (Homo sapiens), sequence (P00742 41-179 limits assumed): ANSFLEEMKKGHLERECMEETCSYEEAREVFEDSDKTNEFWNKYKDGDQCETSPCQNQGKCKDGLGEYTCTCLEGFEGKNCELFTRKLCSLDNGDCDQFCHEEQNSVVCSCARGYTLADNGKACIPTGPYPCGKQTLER
Coagulation factor X (Homo sapiens), sequence (P00742 235-488 limits assumed): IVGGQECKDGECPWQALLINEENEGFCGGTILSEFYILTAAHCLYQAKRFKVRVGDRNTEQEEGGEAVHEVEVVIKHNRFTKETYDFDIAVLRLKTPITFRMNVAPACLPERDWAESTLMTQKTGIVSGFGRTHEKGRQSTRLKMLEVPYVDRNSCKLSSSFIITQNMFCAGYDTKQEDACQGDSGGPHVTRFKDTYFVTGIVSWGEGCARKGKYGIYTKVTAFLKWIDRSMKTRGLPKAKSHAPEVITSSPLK
Cathepsin S (Homo sapiens), sequence (P25774 115-331 limits assumed): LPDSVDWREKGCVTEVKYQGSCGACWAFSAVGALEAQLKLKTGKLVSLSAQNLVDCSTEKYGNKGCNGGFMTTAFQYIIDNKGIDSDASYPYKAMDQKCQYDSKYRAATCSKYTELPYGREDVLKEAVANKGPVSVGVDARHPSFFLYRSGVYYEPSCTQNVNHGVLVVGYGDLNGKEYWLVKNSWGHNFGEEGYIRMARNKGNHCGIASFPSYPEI
Procathepsin L (Homo sapiens), sequence (P07711 114-333 limits assumed): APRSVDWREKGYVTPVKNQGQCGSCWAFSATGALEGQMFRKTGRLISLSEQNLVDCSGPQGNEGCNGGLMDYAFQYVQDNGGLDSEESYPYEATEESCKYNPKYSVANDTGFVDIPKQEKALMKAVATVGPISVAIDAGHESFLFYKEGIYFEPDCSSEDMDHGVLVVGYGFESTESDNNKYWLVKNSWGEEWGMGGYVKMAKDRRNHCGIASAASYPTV

inhibition [4] [%]	inhibition [5] [%]	inhibition [6] [%]	inhibition [7] [%]	inhibition [8] [%]	inhibition [9] [%]	inhibition [10] [%]	inhibition [11] [%]	Compound	t1/2 [1] [min]	IC50 [2] [µM]	IC50 [3] [µM]	inhibition at 20 µM [12] [%]
								Oc1nc(SCc2ccc(Cl)cc2)nc2c1CCC2	1.3	> 20	3.4	
< 10	< 10	< 10	< 10	> 10	< 10	< 10	< 10	Cn1c(=O)n(Cc2ccc(C(=O)O)cc2)c(=O)c2cc(C#CCc3ccccc3)ccc21				
< 10	< 10	< 10	< 10	< 10	< 10	< 10	< 10	Cc1cc(CNC(=O)c2cc(C(=O)NCc3ccc(F)c(C)c3)ncn2)ccc1F				< 50
								COC(=O)c1ccc(CSc2nc3c(c(=O)[nH]2)CCC3)cc1	2	> 20	2.8	< 50
